Experimental findings from ChEMBL document CHEMBL1275394, “Design, synthesis, and biological evaluation of novel hybrid dicaffeoyltartaric/diketo acid and tetrazole-substituted L-chicoric acid analogue inhibitors of human immunodeficiency virus type 1 integrase” (J Med Chem, 2010) are described below.

A short description of series [1]: Cytotoxicity against human MT2 cells assessed as concentration required to 50% inhibition of cell growth relative to control. In kind it is cell-based. The following applies: read-out: Activity. In short, it runs like this:
(§1)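 MT-2 cells were grown in RPMI-1640 without antibiotics and exposed to compound. CT50 and CT5 are the concentrations inhibiting cellular replication by 50% and 5% relative to untreated control; CT5 corresponds to 95% viable cells. Values are the mean of triplicate assays with SD.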

A short description of series [2]: Inhibition of HIV NL4-3 recombinant histidine-tagged integrase 3'-end processing activity expressed in Escherichia coli BL21 (DE3). Also noted: species or system Human immunodeficiency virus. Put shortly:
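N-terminal 6-His-tagged HIV-1 NL4-3 IN expressed in E. coli BL21 DE3 pLysS, Ni2+ affinity purified (>95%), stored at -80 °C. The 32P-labeled blunt-end V1/V2 duplex mimicking the viral LTR was incubated with IN and increasing compound concentrations at 37 °C for 1 h, in triplicate. Products were resolved by denaturing PAGE and quantified by phosphorimager. 3'-processing was read as the 21mer to 19mer conversion.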

The test system of the next series is MT2. Description: Cytotoxicity against human MT2 cells assessed as concentration required to 5% inhibition of cell growth relative to control. The series is classed as cell-based. In short, it runs like this: as §1
Series [3] relates to Human immunodeficiency virus. Description: Antiviral activity against HIV LAI infected in human MT2 cells assessed as protection against virus-induced cytopathic effect. In kind it is functional, organism-based. To be noted: Human immunodeficiency virus 1, LAI. In short, it runs like this:
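MT-2 cells were cultured in RPMI-1640 without antibiotics and infected with HIV LAI. EC50 is the concentration protecting 50% of cells from virus-induced cytopathic effect. Values are the mean of triplicate assays with SD.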
(Cytopathic effects are the visible damage that an infection or toxin causes in cultured cells.)

Series [4] is described as follows: Inhibition of HIV NL4-3 recombinant histidine-tagged integrase strand transfer activity expressed in Escherichia coli BL21 (DE3). Further details: species or system Human immunodeficiency virus.
Series [5] in a line: Therapeutic index, ratio of CT50 for human MT2 cells to EC50 for HIV LAI. The series is classed as cell-based. The following applies: read-out: TI.

Structures are written as SMILES. Bounds are passed on as bounds.

The IC50 is the concentration needed to halve the response being measured. A word on the EC50: it is the concentration at which the effect is half-maximal.

For the compound `O=C(O)/C(O)=C/C(=O)c1ccc(O)c(O)c1`, in series [1], the CC50 came to 178 µM. The values for the IC50 in series [2] and in series [4] were 0.47 µM and 1.13 µM, respectively. The Activity in the series on MT2 was 67 µM. Further, in series [3], the EC50 was more than 67 µM.
Consider `COC(=O)/C(O)=C/C(=O)c1ccc(O)c(O)c1`, for which, in series [1], the CC50 is 182 µM. The concentration for half-maximal inhibition (IC50) is 2.81 µM in series [2] and 1.89 µM in series [4]. Further, the Activity in the series with MT2 was determined as 36 µM. Moreover, the EC50 in series [3] was more than 36 µM.
The like results for `O=C(/C=C(\O)C(=O)O)/C=C/c1ccc(O)c(O)c1` were, in that order, 80 µM, 1.1 µM, 0.81 µM, 32 µM and more than 36 µM.
The like results for `COC(=O)/C(O)=C/C(=O)c1ccc(NC(=O)/C=C/c2ccc(O)c(O)c2)cc1` were, in that order, 39.5 µM, 1.82 µM, 1.38 µM, 12.4 µM and more than 54 µM.
For `O=C(/C=C/c1ccc(O)c(O)c1)Nc1ccccc1C(=O)/C=C(\O)C(=O)O` the same measures were 53 µM, 2.28 µM, 2.55 µM, 23.3 µM and more than 37.5 µM.
Turning to `O=C(/C=C/c1ccc(O)c(O)c1)Nc1cccc(C(=O)/C=C(\O)C(=O)O)c1`, the CC50 in series [1] was found to be 52.8 µM. In addition, the half-inhibitory concentration (IC50) in series [2] came to 0.11 µM; in series [4], 0.36 µM. Also, the Activity in the series on MT2 is 20.4 µM. Also, in series [3], the EC50 is more than 34 µM.
The like results for `O=C(/C=C/c1ccc(O)c(O)c1)Nc1cc(NC(=O)/C=C/c2ccc(O)c(O)c2)cc(C(=O)/C=C(\O)C(=O)O)c1` were, in that order, more than 50.7 µM, 0.12 µM, 0.13 µM, more than 50.7 µM and more than 51 µM.
For `COC(=O)/C(O)=C/C(=O)c1cc(NC(=O)/C=C/c2ccc(O)c(O)c2)cc(NC(=O)/C=C/c2ccc(O)c(O)c2)c1` the same measures were more than 47.7 µM, 0.75 µM, 0.63 µM, more than 47.7 µM and more than 48 µM.
For `O=C(/C=C/c1ccc(O)c(O)c1)O[C@@H](C(=O)O)[C@@H](OC(=O)c1cccn1Cc1ccc(F)cc1)C(=O)O` the same measures were 399 µM, 4.05 µM, 1.27 µM, 41.8 µM and 110 µM.
As to `NC(=O)[C@H](OC(=O)/C=C/c1ccc(O)c(O)c1)[C@@H](OC(=O)/C=C/c1ccc(O)c(O)c1)c1nnn[nH]1`, in series [1], the CC50 worked out at 31.9 µM. Further, the IC50 came to 0.21 µM in series [2] and 0.27 µM in series [4]. Also, in the series with MT2, the Activity stood at 5.7 µM. Also, the half-maximal effective concentration (EC50) in series [3] was determined as 0.42 µM. The selectivity ratio in series [5] was more than 350.
On to `O=C(/C=C/c1ccc(O)c(O)c1)O[C@@H](c1nnn[nH]1)[C@@H](OC(=O)/C=C/c1ccc(O)c(O)c1)c1nnn[nH]1`, for which, in series [1], the CC50 is 422 µM. The IC50 in series [2] turned out to be 0.34 µM; in series [4], 0.44 µM. In addition, the Activity with MT2 amounted to 28.4 µM. In addition, the EC50 in series [3] is 0.33 µM. For the same compound, in series [5], the selectivity ratio is more than 350.
Turning to `O=C(O[C@@H](C(=O)O)[C@@H](O)C(=O)O)c1cccn1Cc1ccc(F)cc1`, the CC50 in series [1] came out at 792 µM. Further, the values for the IC50 in series [2] and in series [4] were 277 µM and 47.3 µM, respectively. Further, the Activity in the series with MT2 worked out at 60.8 µM. Further, the concentration giving a half-maximal response (EC50) in series [3] was more than 170 µM.
The like results for `O=C(O[C@@H](C(=O)O)[C@@H](OC(=O)c1cccn1Cc1ccc(F)cc1)C(=O)O)c1cccn1Cc1ccc(F)cc1` were, in that order, 374 µM, 136 µM, 74.2 µM, 28.7 µM and more than 90.5 µM.
Regarding `O=C(/C=C/c1ccc(O)c(O)c1)Nc1ccc(C(=O)/C=C(\O)C(=O)O)cc1`, the CC50 in series [1] was 47.2 µM. In addition, the IC50 is 0.4 µM in series [2] and 0.35 µM in series [4]. Further, in the series with MT2, the Activity was found to be 26.1 µM. In addition, the EC50 in series [3] was more than 16.9 µM.
The like results for `O=C(O)C(=O)CC(=O)c1cccn1Cc1ccc(F)cc1` were, in that order, more than 69.3 µM, 13 µM, 0.14 µM, more than 69.3 µM and 0.4 µM.
As to `O=C(/C=C/c1ccc(O)c(O)c1)OCC(OC(=O)/C=C/c1ccc(O)c(O)c1)c1nnn[nH]1` (racemic), the CC50 in series [1] was more than 42.5 µM. In addition, the values for the IC50 in series [2] and in series [4] were 0.14 µM and 0.12 µM, respectively. For the same compound, in the series on MT2, the Activity was more than 42.5 µM. In addition, in series [3], the EC50 turned out to be 0.85 µM.
On to `O=C(/C=C/c1cc(O)c(O)c(O)c1)OC(c1nnn[nH]1)C(OC(=O)/C=C/c1cc(O)c(O)c(O)c1)c1nnn[nH]1` (single isomer, unassigned), for which the CC50 in series [1] is 48.9 µM. Further, the IC50 in series [2] was determined as 0.39 µM; in series [4], 0.21 µM. For the same compound, in the series on MT2, the Activity stood at 11.3 µM. In series [3], the EC50 came out at 0.06 µM. The selectivity ratio in series [5] is more than 350.
With `O=C(/C=C/c1ccc(O)c(O)c1)O[C@@H](C(=O)O)[C@@H](O)C(=O)O` [CAFTARIC ACID], in series [1], the CC50 stood at 325 µM. Besides, the IC50 in series [2] was 19.1 µM; in series [4], 6.08 µM. Also, the Activity in the series on MT2 amounted to 49.6 µM. The EC50 in series [3] worked out at 80.5 µM.
The like results for `O=C(/C=C/c1ccc(O)c(O)c1)O[C@@H](C(=O)O)[C@@H](OC(=O)/C=C/c1ccc(O)c(O)c1)C(=O)O` [CICHORIC ACID] were, in that order, 124 µM, 0.22 µM, 0.27 µM, 41 µM and 0.81 µM.
